Screening results from PubChem BioAssay.
In the library only some 8.4% were active in any assay of this set; here they are far more common.
Ecoli WT expand – blocks growth of wild type E. coli BW25113; 98,000 compounds, 0.15% hits; growth inhibition, % at 100 µM; OD600 absorbance;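 active = growth inhibition above about 50% at one test dose, limit read from the data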;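 note: growth measured after 20 h incubation at 37 °C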
Ecoli tolC – blocks growth of E. coli BW25113 tolC mutant; OD615; growth inhibition, % at 10 µM (by protocol); 65,000 compounds, 2.2% hits;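 active = growth inhibition at or above a cutoff equal to the mean over every tested compound plus 3 SD, cut at about 60% in these data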;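 note: growth measured after 20 h incubation at 37 °C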
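signal = optical density read at 615 nm | test system = E. coli ΔtolC::kan strain BW25113 | timing = 20 h compound exposure of bacteria at 37 °C | buffer or medium = LB medium plus 50 µg/mL kanamycin | compound dosing = 10 µM final, single dose | evaluation = % inhibition of E. coli growth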
Cav32 inh – human Cav3.2 channel inhibition, primary screen | O95180 | Cav3.2-expressing cells, Fluo-4 calcium fluorescence FDSS; active compounds read low | B-score at 10 µM | 100,000 compounds, 4% hits;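 active = single-dose well whose peak fluorescence ratio is a statistical outlier from its plate by either plate-standardised score or position-corrected B-score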
PostGolgi yeast – growth inhibition of a yeast mutant, post-Golgi transport screen. 98,000 compounds, 0.9% hits. post-Golgi transport phenotypic cell assay. inhibition, % at 10 µM;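 note: yeast cells grown in 1536-well plates; yeast grown about 18 h at 30C before absorbance read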
PostGolgi ctrl – inhibits growth of the yeast control strain. inhibition, % at 10 µM. AID 738. 98,000 compounds, 5% hits. efflux-deficient yeast background strain, growth absorbance A615, 16 h
* hit, by the source's call. Cut-off read from the data, not from the text of the source, unless noted: active = inhibition above about 30%; inactive = the rest.

For CCOc1ccc(-c2nc(CSCC(=O)NC3CCCc4ccccc43)c(C)o2)cc1 (configuration not stated) the results were Ecoli WT expand -18, Cav32 inh -6.3*, PostGolgi yeast -8 and PostGolgi ctrl 17.
`CCOc1ccc2noc3c2c1C(=O)c1ccccc1-3` gave Ecoli WT expand 6, Ecoli tolC -3, Cav32 inh -5.7*, PostGolgi yeast -2 and PostGolgi ctrl -7.
`COc1ccc(NC(=O)CC#N)cc1OC` gave Ecoli WT expand 4, Cav32 inh 0.76, PostGolgi yeast -3 and PostGolgi ctrl 13.
Screening COc1cc(/C=N/N(C)c2ccccc2)cc(Cl)c1O returned Ecoli WT expand 6, Cav32 inh 0.99, PostGolgi yeast 2 and PostGolgi ctrl 48*.
O=C(CCNS(=O)(=O)c1ccc(Br)s1)N1CCN(c2ccccc2)CC1 was read as Ecoli WT expand -2, Ecoli tolC 36, Cav32 inh -5.5*, PostGolgi yeast 9 and PostGolgi ctrl -4.
Cc1ccc2nc(SCC(=O)N3c4ccccc4CC3C)c(C)cc2c1 (configuration not stated) was read as Ecoli WT expand -13, Cav32 inh -2, PostGolgi yeast -12 and PostGolgi ctrl 28.
`COc1ccc(CN2CC(C(=O)NCCCN3CCCCCC3)CC2=O)cc1` (configuration not stated) gave Ecoli WT expand 2, Ecoli tolC -16, Cav32 inh -0.17, PostGolgi yeast -8 and PostGolgi ctrl 10.
Screening CCn1c(SCc2ccc(OC)cc2)nnc1-c1ccncc1 returned Ecoli WT expand 1, Ecoli tolC -2, Cav32 inh 1.1, PostGolgi yeast -8 and PostGolgi ctrl 4.
CC(C)n1nnnc1SCC(=O)N1CCOCC1 was read as Ecoli WT expand -4, Ecoli tolC -1, Cav32 inh -0.078, PostGolgi yeast -4 and PostGolgi ctrl 2.
O=C(CCCN1C(=O)c2ccccc2C1=O)N1CCc2ccccc2C1 was read as Ecoli WT expand -3, Cav32 inh 1.3, PostGolgi yeast 6 and PostGolgi ctrl 10.
`COc1ccc(/C=C2\SC(=S)N(NC(=O)c3csc4c3CCCC4)C2=O)cc1` gave Ecoli WT expand -7, Cav32 inh -1.5, PostGolgi yeast 37* and PostGolgi ctrl 5.
For Cc1onc(-c2c(F)cccc2Cl)c1C(=O)Nc1nc2c(s1)CCCC2 the results were Ecoli WT expand -16, Ecoli tolC 63*, Cav32 inh -0.32, PostGolgi yeast -7 and PostGolgi ctrl 9.
For O=C(COc1cccc2ccccc12)N/N=C/c1ccc(Sc2nc3ccccc3s2)o1 the results were Ecoli WT expand -12, Cav32 inh -2.9, PostGolgi yeast 6 and PostGolgi ctrl 6.
`O=[N+]([O-])c1ccc(N2CCC(=NOCc3ccc(Cl)cc3)CC2)cc1` gave Ecoli WT expand -14, Cav32 inh -5.7*, PostGolgi yeast 19 and PostGolgi ctrl 9.
`Clc1cccc(Cl)c1Cn1c(-c2cccnc2Cl)nc2ccccc21` gave Ecoli WT expand 4, Cav32 inh -3.2, PostGolgi yeast 10 and PostGolgi ctrl 50*.
`O/N=C/c1ccccc1OCc1ccccc1Cl` gave Ecoli WT expand 2, Cav32 inh -1.4, PostGolgi yeast -2 and PostGolgi ctrl 15.
`CSc1nsc(SCC(=O)Nc2ccc(Br)cn2)n1` gave Ecoli WT expand -6, Cav32 inh -4.1, PostGolgi yeast 0 and PostGolgi ctrl 38*.
`Oc1ccc(Br)cc1-c1nc2cnccn2c1NC1CCCCC1` gave Ecoli WT expand -5, Cav32 inh 0.02, PostGolgi yeast 29 and PostGolgi ctrl 86*.
`CCc1c(C(=O)NNC(=S)NCC(C)C)csc1C` gave Ecoli WT expand -6, Cav32 inh 0.096, PostGolgi yeast 5 and PostGolgi ctrl 4.
`CC(C)(C)NC(=O)CC(c1ccccc1)c1ccccc1O` (configuration not stated) gave Ecoli WT expand -3, Cav32 inh 0.012, PostGolgi yeast 4 and PostGolgi ctrl 4.
`CCOc1ccc(C(=O)Nc2ccccc2N2CCCC2)cc1` gave Ecoli WT expand -1, Cav32 inh -1, PostGolgi yeast 9 and PostGolgi ctrl 8.
OC(CNc1nc2ccccc2s1)c1ccccc1 (configuration not stated) was read as Ecoli WT expand 10, Ecoli tolC 6, Cav32 inh -0.7, PostGolgi yeast 2 and PostGolgi ctrl 2.
Screening CCN1CCN(c2ccc(NC(=O)c3cccc(OCc4ccccc4)c3)cc2)CC1 returned Ecoli WT expand -4, Cav32 inh 0.98, PostGolgi yeast -2 and PostGolgi ctrl 0.
`N#Cc1c2n(c3c(=O)n(Cc4ccc(Cl)cc4)cnc13)CCCCC2` gave Ecoli WT expand -14, Ecoli tolC 25, PostGolgi yeast -11 and PostGolgi ctrl 58*.
Screening CCCc1cc(=O)oc2c3c(c4c(c12)OC(C)(C)C=C4)OC(C)C(C)C3O (configuration not stated) returned Cav32 inh -6.8*.
Cc1ccc(Cn2c(SCC(=O)N/N=C/c3ccc(C)o3)nc3ccccc32)cc1 was read as Ecoli WT expand -12, Cav32 inh -10*, PostGolgi yeast 1 and PostGolgi ctrl 9.
For Cc1cc(C)n2[nH]c(=O)c(N=Nc3cccc(Cl)c3)c2n1 the results were Ecoli WT expand 2, Cav32 inh 2.5, PostGolgi yeast -6 and PostGolgi ctrl 39*.
Screening COC(=O)c1ccc2c(c1)N(Cc1cc(C)ccc1C)C(=O)c1ccccc1S2=O (configuration not stated) returned Ecoli tolC -14 and Cav32 inh -2.
For CCOC(=O)C1=C(c2ccccc2)O/C(=C(/C#N)C(F)(F)F)S1 the results were Ecoli WT expand -1, Cav32 inh -2.4, PostGolgi yeast 3 and PostGolgi ctrl 39*.
For CNC(=S)N1N=C(c2ccc(OC)cc2)CC1c1ccc(N(C)C)cc1 (configuration not stated) the results were Ecoli WT expand -10, Cav32 inh -4.1, PostGolgi yeast -3 and PostGolgi ctrl 3.
`Cc1ccc2nc(-c3cccnc3SCC(=O)N3c4ccccc4CC3C)[nH]c2c1` (configuration not stated) gave Ecoli WT expand 8, Cav32 inh -4.4*, PostGolgi yeast -2 and PostGolgi ctrl 13.
For COc1ccc(C(C[N+](=O)[O-])c2c(-c3ccccc3)cc3ccccn23)cc1OC (configuration not stated) the results were Ecoli WT expand -6, PostGolgi yeast 7 and PostGolgi ctrl 11.
Screening Cc1cc2c(cc1C)CSC(c1ccccc1OC(=O)C(C)C)SC2 returned Ecoli WT expand -8, Cav32 inh -0.016, PostGolgi yeast -1 and PostGolgi ctrl 4.
`CCCS(=O)(=O)c1nnnn1-c1cccc(OC)c1` gave Ecoli WT expand 15, Ecoli tolC 40, Cav32 inh 1.4, PostGolgi yeast 55* and PostGolgi ctrl 29.
